PMC12521504 (Communications Biology, 2025)
Where two headings read alike, the source gives them in different places.

Tests used:
male ICR-CD1 mice [1] = assay: Hot plate assay; assay type: in vivo, mouse; conditions: 15 min
Summary of the method: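 Male ICR-CD1 mice, 8 weeks old (n = 6–15/group), received compound i.c.v. (10 µl, 100 µg/mouse) under isoflurane, alone or with MERF (50 µg/mouse). Mice were placed on a glass platform preheated to 55 °C. Latency to shake, lick or lift the hind paw, or to jump, was timed at set points, with a 60 s cut-off. Results are %MPE = (Test−Baseline)/(60−Baseline) × 100.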

male ICR-CD1 mice [2] = assay: Formalin induced paw licking/lifting test; assay type: in vivo, mouse; conditions: 2% formalin
male ICR-CD1 mice [3] = assay: Tail-flick assay; assay type: in vivo, mouse; conditions: for %MPE (group mean): 15 min
Summary of the method: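 Radiant-heat tail-flick in 8-week male ICR-CD1 mice (n = 6–15/group). Beam was calibrated to a 2–4 s baseline, tail tip placed 20–30 mm from the source, cut-off 10 s. Compound was given i.c.v. under isoflurane at 100 µg/mouse (also 75 µg/mouse), alone or with MERF (50 µg/mouse). […] Results are %MPE relative to pre-treatment baseline.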

male ICR-CD1 mice [4] = assay: Acetic acid induced writhing test; assay type: in vivo, mouse; conditions: for effect of naloxone on analgesia of systemic (i.p.) compound: naloxone 5 mg/kg s.c.
mouse ACE (mACE) [5] = target: T1, mouse ACE (mACE) (Mus musculus, UniProt P09470); assay: Fluorescence-based ACE enzymatic assay with Mca-[…]; assay type: biochemical
T1 sequence (P09470 35-1312): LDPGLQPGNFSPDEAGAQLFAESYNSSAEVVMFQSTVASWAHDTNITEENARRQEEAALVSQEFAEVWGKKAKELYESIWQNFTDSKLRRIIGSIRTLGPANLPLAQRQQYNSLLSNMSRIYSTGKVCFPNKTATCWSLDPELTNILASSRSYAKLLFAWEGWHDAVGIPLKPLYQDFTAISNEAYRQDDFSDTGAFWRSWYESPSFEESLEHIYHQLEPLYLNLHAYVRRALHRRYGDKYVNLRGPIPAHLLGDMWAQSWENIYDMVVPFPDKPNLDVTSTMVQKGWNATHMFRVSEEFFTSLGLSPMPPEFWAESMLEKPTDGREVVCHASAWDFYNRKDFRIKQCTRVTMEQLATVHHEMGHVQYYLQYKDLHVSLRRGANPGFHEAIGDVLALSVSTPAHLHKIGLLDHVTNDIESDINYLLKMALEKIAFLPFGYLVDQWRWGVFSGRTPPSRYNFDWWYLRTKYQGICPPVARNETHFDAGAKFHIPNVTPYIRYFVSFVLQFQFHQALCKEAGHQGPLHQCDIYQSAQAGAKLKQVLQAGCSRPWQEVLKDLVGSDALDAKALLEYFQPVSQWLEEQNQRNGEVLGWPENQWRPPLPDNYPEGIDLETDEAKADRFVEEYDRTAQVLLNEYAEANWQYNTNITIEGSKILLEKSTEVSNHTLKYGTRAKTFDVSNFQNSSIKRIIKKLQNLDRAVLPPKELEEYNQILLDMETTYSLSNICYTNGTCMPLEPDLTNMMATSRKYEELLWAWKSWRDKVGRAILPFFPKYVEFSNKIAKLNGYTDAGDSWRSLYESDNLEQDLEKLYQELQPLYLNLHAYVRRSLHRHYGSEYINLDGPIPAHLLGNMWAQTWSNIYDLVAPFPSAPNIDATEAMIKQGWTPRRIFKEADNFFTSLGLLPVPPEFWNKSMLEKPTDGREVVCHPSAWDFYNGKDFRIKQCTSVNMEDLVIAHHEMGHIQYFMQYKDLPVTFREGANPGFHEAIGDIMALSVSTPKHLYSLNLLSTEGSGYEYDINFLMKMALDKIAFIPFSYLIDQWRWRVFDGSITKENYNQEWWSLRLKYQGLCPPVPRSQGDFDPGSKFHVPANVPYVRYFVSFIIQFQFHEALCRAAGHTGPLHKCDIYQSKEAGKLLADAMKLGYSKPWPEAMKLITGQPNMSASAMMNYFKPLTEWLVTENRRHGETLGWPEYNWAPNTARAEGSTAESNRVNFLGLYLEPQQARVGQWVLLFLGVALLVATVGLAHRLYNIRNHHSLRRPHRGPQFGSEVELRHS

C-domain of mACE = target: T2, C-domain of mACE (Mus musculus, UniProt P09470); assay: ACE C-domain specific enzymatic assay with Abz-LFK; assay type: biochemical
T2 sequence (P09470 35-1312): T1 sequence (P09470 35-1312)

N-domain of mACE = target: T3, N-domain of mACE (Mus musculus, UniProt P09470); assay: ACE N-domain specific enzymatic assay with Abz-SDK; assay type: biochemical
T3 sequence (P09470 35-1312): T1 sequence (P09470 35-1312)

[6] = tested on: extracellular MERF, Met-enkephalin and Leu-enkephalin levels; assay type: cell-based, mouse; conditions: thiorphan 10 μM, raloxifene 500 μM
mouse ACE (mACE) [7] = target: T1, mouse ACE (mACE); assay: Secondary LC-MS/MS ACE inhibition assay; assay type: biochemical
[8] = compound 100 μg/mouse + MERF i.c.v.
[9] = compound 100 μg/mouse i.c.v. alone
[10] = 100 µg/animal i.c.v. + naloxone 5 mg/kg s.c.
[11] = 100 µg/animal i.c.v., late phase
[12] = compound 100 μg/mouse + MERF 50 μg/mouse i.c.v.
[13] = 100 µg/animal i.c.v., 1% acetic acid i.p., 30 min

Molecule: C[C@H](CS)C(=O)N1CCC[C@H]1C(=O)O [Captopril, captopril]
- %MPE (group mean) (male ICR-CD1 mice [1]; [8]): 51.30%
- %MPE (group mean) (male ICR-CD1 mice [1]; [9]): 10.32%
- paw licking/lifting duration, Phase I (male ICR-CD1 mice [2]; [10]): 73.5 s
- paw licking/lifting duration, Phase II (male ICR-CD1 mice [2]; [10]): 16.25 s
- paw licking/lifting duration, Phase I (male ICR-CD1 mice [2]; 100 µg/animal i.c.v., 0–5 min): 16.5 s
- paw licking/lifting duration, Phase II (male ICR-CD1 mice [2]; [11]): 15 s
- %MPE (group mean) (male ICR-CD1 mice [3]; [12]): 68.31%
- %MPE (group mean) (male ICR-CD1 mice [3]; [9]): 21.68%
- writhings (group mean) (male ICR-CD1 mice [4]; [13]): 48
- writhings (group mean) (male ICR-CD1 mice [4]; 50 mg/kg i.p., 1% acetic acid): 57.66
- effect of naloxone on analgesia of systemic (i.p.) compound (male ICR-CD1 mice [4]): reversed by systemic naloxone

Molecule: O=C(O)c1nn(Cc2ccc(Cl)cc2Cl)c2ccccc12 [Lonidamine, lonidamine]
- confirmation of HTS findings in dose-response studies (mouse ACE (mACE) [5]): did not confirm the HTS findings

Molecule: C=CCN1CC[C@]23c4c5ccc(O)c4O[C@H]2C(=O)CC[C@@]3(O)[C@H]1C5 [Naloxone, naloxone]
- analgesia of naloxone itself (male ICR-CD1 mice [3]; 5 mg/kg s.c.): unable to induce analgesia

Molecule: O=C(c1ccc(OCCN2CCCCC2)cc1)c1c(-c2ccc(O)cc2)sc2cc(O)ccc12 [Raloxifene, raloxifene]
- %MPE (group mean) (male ICR-CD1 mice [1]; [8]): 25.89%
- %MPE (group mean) (male ICR-CD1 mice [1]; [9]): 5.52%
- paw licking/lifting duration, Phase I (male ICR-CD1 mice [2]; [10]): 69.75 s
- paw licking/lifting duration, Phase II (male ICR-CD1 mice [2]; [10]): 9.25 s
- paw licking/lifting duration, Phase I (male ICR-CD1 mice [2]; 100 µg/animal i.c.v., 0–5 min): 10 s
- paw licking/lifting duration, Phase II (male ICR-CD1 mice [2]; [11]): 2 s
- IC50 (mouse ACE (mACE) [5]): 102 ± 13.2 µM
- IC50 (C-domain of mACE): 140 µM
- Ki (C-domain of mACE): 30 µM
- %MPE (group mean) (male ICR-CD1 mice [3]; [12]): 34.28%
- %MPE (group mean) (male ICR-CD1 mice [3]; [9]): 13.33%
- writhings (group mean) (male ICR-CD1 mice [4]; 100 µg/animal i.c.v. + naloxone 5 mg/kg s.c., 1% acetic acid): 78.75
- writhings (group mean) (male ICR-CD1 mice [4]; [13]): 51.8
- effect of naloxone on analgesia of systemic (i.p.) compound (male ICR-CD1 mice [4]): naloxone failed to reverse the analgesic effect
- Ki (N-domain of mACE): 180 µM
- IC50 (N-domain of mACE; read-out: IC50 N-domain, 40 µM Abz-SDK(Dnp)P-OH, 35 nM mACE): 320 µM

Molecule: Cl.O=C(O)C1CCCN(CCC=C(c2ccccc2)c2ccccc2)C1 (stereo not shown) [SKF 89976A hydrochloride]
- confirmation of HTS findings in dose-response studies (mouse ACE (mACE) [5]): did not confirm the HTS findings

Molecule: O=C(O)CNC(=O)C(CS)Cc1ccccc1 (stereo not shown) [Thiorphan, thiorphan]
- effect on Met- and Leu-enkephalin levels [6]: affected the levels of Met- and Leu-enkephalins
- %MPE (group mean) (male ICR-CD1 mice [1]; [8]): 36.48%
- %MPE (group mean) (male ICR-CD1 mice [1]; [9]): 13.83%
- IC50 (mouse ACE (mACE) [7]): 3.51 ± 0.37 µM
- IC50 (mouse ACE (mACE) [5]): 2.36 ± 0.42 µM
- IC50 (C-domain of mACE): 0.77 ± 0.046 µM
- Ki (C-domain of mACE): 0.17 ± 0.01 µM
- C/N selectivity factor (C-domain of mACE; N-domain versus C-domain): 4.2
- %MPE (group mean) (male ICR-CD1 mice [3]; [12]): 40.32%
- %MPE (group mean) (male ICR-CD1 mice [3]; [9]): 22.45%
- IC50 (N-domain of mACE): 1.3 ± 0.08 µM
- Ki (N-domain of mACE): 0.71 ± 0.045 µM

Molecule: Met-enkephalin-Arg-Phe [MERF]
- %MPE (group mean) (male ICR-CD1 mice [3]; MERF 50 μg/mouse i.c.v. alone): 6.27%
